# Source: PubChem
# PolyA inhibitor – polyadenylation inhibitors in yeast reporter cells, primary screen, luminescence, S. cerevisiae. activity score, % at 12 µM. S. cerevisiae SKY197-pL101 polyadenylation reporter, beta-gal luminescence; efflux-impaired pdr1/pdr3 knockout yeast; score 100 = 6 SD above DMSO. 300,000 compounds, 0.02% hits;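 active = lowest replicate activity score at least 50, where 100 means six control SD above control mean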;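 note: yeast exposed to compound for 9 h at 30 °C; higher score means more reporter readthrough which indicates perturbed polyadenylation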
# Rce1 inhib – yeast Rce1p protease inhibitors, primary screen, biochemical, fluorescence, cell-free homogeneous | CAAX prenyl protease 2 (Saccharomyces cerevisiae (strain ATCC 204508 / S288c)), Q03530 | yeast membranes, quenched prenylated peptide cleavage fluorescence | calls only | 290,000 compounds, 0.27% hits | AID 2563, 2010;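 active = fall in fluorescence gain of 50% or more versus controls, with final raw signal at or below 3038400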;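 note: plate controls were neutral control wells for no effect and wells lacking membranes for full effect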
# Target sequence (Q03530 whole entry, looked up): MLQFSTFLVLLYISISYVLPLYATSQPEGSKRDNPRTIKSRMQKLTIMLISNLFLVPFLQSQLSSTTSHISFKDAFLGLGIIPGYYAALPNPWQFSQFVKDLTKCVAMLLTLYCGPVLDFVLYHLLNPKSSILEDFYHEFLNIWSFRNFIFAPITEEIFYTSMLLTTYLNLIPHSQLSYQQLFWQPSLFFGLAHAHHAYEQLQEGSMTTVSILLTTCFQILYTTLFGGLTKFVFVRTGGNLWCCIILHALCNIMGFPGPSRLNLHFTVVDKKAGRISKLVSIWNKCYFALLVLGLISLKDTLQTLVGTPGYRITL
# T cell modulator – modulators of CD8 T cell-vesicle binding, primary screen, mouse 2C CD8+ T cells, flow cytometry. 2C CD8+ T cell-vesicle binding; active compounds read low. 330,000 compounds, 0.068% hits. AID 2052, 2009. response (vesicle binding), % at 7 µM;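 active = response, share of CD8 T cells binding vesicles, and their 90th percentile fluorescence all below set limits, cut at about 80% in these data, passing the limit was not always enough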;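 note: values below 100% mean blocked vesicle binding to the CD8+ T cells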
#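 Also added: QL9-peptide-loaded Drosophila micro-vesicles bearing Ld, ICAM-1 and B7-1; Test system: purified 2C TCR transgenic mouse naive CD8+ T cells; Measured by: cytometric PE anti-B7-1 and Alexa647 anti-CD8 signals after 1% paraformaldehyde fixation; Timing: binding step 1.5 h, 37 °C, antibody labelling 20 min, ice.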
# aDG glyco up – activators of alpha-DG glycosylation, primary screen, uHTS, Pro5-aDG cells, AlphaScreen; alpha-DG glycosylation AlphaScreen (IIH6); 0% Pro5, 100% B10-LARGE cell signal; activation, % at 10 µM; 360,000 compounds, 0.22% hits; AID 624168, 2012;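 active = activation of at least 8% versus controls, or a plate z-score of at least 8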;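 note: Pro5 are CHO cells carrying HIG-tagged alpha-DG that lacks glycosylation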
# The depositor's hits bear a star; i = inactive; · = no result given; + = active, no number. A selection: hits, their analogues and other compounds. The true share with any hit is near 0.51%.
SMILES,PolyA inhibitor,Rce1 inhib,T cell modulator,aDG glyco up
CC1(C)C2CCC1(CS(=O)(=O)N1CCC(C(=O)O)CC1)C(=O)C2 (centres undefined),21,i,187,0
COCCN1C(=O)N[C@@H](c2cccc(F)c2)C(C(C)=O)=C1C,1,i,496,0
COC1=C(Br)C(=O)c2ncccc2C1=O,·,·,·,0
COCCCNC(=O)c1cc2cc3cc(OC)ccc3nc2o1,10,+,287,0
COc1cc(-c2nc3ccccn3c2NCC2CCCO2)ccc1O (centres undefined),2,+,331,0
COc1ccc(C2CC(c3cccs3)=NN2c2ccc(C=O)cc2)cc1 (centres undefined),6,+,680,·
CCCN(CCC)S(=O)(=O)c1ccc(C(=O)Nc2nnc(-c3cccc(OC)c3)o2)cc1,2,i,136,3
COc1ccc2nc(NC(=O)CSC3=NCCS3)sc2c1,-25,i,283,0
O=C(Nc1nc2c(s1)CCCC2)C1COc2ccccc2O1 (centres undefined),-8,i,38*,0
COC(=O)c1ccc(-c2ccc(CNCC(O)c3ccccc3)o2)cc1 (centres undefined),-6,+,201,2
COCCCn1c(-c2ccc(Cl)cc2)n[nH]c1=S,-1,i,456,0
Cn1c(=O)c(C(=O)NCCO)c(O)c2ccccc21,2,+,352,0
Cc1cc(C)n2c(nc3ccccc32)c1C(=O)NCc1ccccc1,1,+,243,0
COc1ccccc1CNC(=O)CN1C(=O)NC(c2ccccc2)(c2ccc(C)c(C)c2)C1=O (centres undefined),·,·,·,0
CC[C@H](C)[C@@H]1NC(=O)c2cc([N+](=O)[O-])cc(I)c2SC[C@@H](C(N)=O)NC(=O)[C@H](CCCCN)NC1=O,·,·,201,·
COc1cccc(NS(=O)(=O)c2c(C)cc(C)cc2C)c1,6,i,283,0
CC1CCN(c2oc(-c3ccco3)nc2S(=O)(=O)c2ccccc2)CC1,-4,i,276,0
COc1ccccc1NC(=O)/C(=C\c1cccnc1)NC(=O)c1ccc(C)cc1,5,+,242,0
COC(=O)c1cc(C(=O)N2CCN(c3cccc(C)c3C)CC2)cc([N+](=O)[O-])c1,103*,i,260,0
Cc1cccc(C)c1NC(=O)C(c1ccccc1)N1CCN(C)CC1 (centres undefined),·,·,·,0
Cc1ccc(CNC(=O)c2cc(-c3ccccc3)nn2CC2CC(c3cccc([N+](=O)[O-])c3)=NO2)cc1 (centres undefined),-15,+,·,0
CC(=O)c1cccc(OCC(=O)N(Cc2ccco2)c2c(N)n(Cc3ccccc3)c(=O)[nH]c2=O)c1,·,·,354,0
O=C(C1CCN(Cc2nc(Cc3cccc(F)c3)no2)CC1)N1CCOCC1,9,i,319,0
CC(NC(=O)Cc1ccc(F)cc1)c1ccccc1 (centres undefined),13,i,64*,0
Cc1ccc(C23CC4CC(CC(CN)(C4)C2)C3)cc1,1,i,·,9.5*
SMILES,PolyA inhibitor,Rce1 inhib,T cell modulator,aDG glyco up
COc1ccc(OC)c(/C=N/NC(=O)CSc2cc(C)nc3c(OC)cccc23)c1,6,+,191,0
NC(=O)[C@H]1CC2(CC(c3cccc(NC(=O)COc4ccc(Cl)cc4)c3)=NO2)CN1C(=O)C(c1ccccc1)c1ccccc1 (some centres undefined),10,+,i,2
COc1cc(C2CC(=O)Oc3c(C(CCN4CCOCC4)c4ccc(N(C)C)cc4)c(OC)cc(OC)c32)cc(OC)c1OC (centres undefined),58*,i,232,0
Cc1cc(C)c2cc(C#N)c(NCCCNC(=O)CCC(=O)O)nc2c1,19,+,235,0
O=C(CN1C(=O)/C(=C\c2cccc(Br)c2)Oc2ccccc21)NCC1CCCO1 (centres undefined),28,+,161,4
CCOc1ccccc1N(CC(=O)N1CCN(Cc2ccccc2)CC1)S(=O)(=O)c1ccccc1,·,·,·,0
COc1cc(C(=O)NC(=S)Nc2ccc3ccccc3c2)cc(OC)c1OC,·,·,·,0
O=C1Nc2ccccc2C12OCCS2 (centres undefined),-17,i,0.0*,·
CCCNC(=O)N(C)C[C@H]1Oc2cc(Br)ccc2S(=O)(=O)N([C@@H](C)CO)C[C@@H]1C,·,·,·,0
Cn1c(CN2CCOCC2)c(C#N)c2ccccc21,-9,+,142,0
CCOC(=O)c1sc2nc(C3CC3)cc(-c3ccc(F)cc3)c2c1N,20,+,193,2
O=C(Nc1cc(S(=O)(=O)N2CCOCC2)ccc1N1CCCC1)c1cnccn1,0,+,222,0
CC(=O)c1c(C)oc2c1C(=O)c1ccccc1C2=O,-31,i,410,9.8*
O=C1c2ccccc2C(=O)c2c1oc(C(F)(F)F)c2C(=O)c1ccccc1,-86,i,217,8.8*
O=C(NCCc1nnc2ccc(N3CCCCCC3)nn12)c1ccccc1F,6,i,132,0
COC(=O)[C@]12CCCCC=C1N(CCc1ccc(OC)c(OC)c1)C(=O)[C@H](CC(=O)N1CCCCC1)C2,·,·,·,0
NC(=O)[C@@H]1CC2(CC(c3cccc(NC(=O)CC(c4ccccc4)c4ccccc4)c3)=NO2)CN1C(=O)c1ccc(Cl)cc1 (some centres undefined),0,+,293,0
NS(=O)(=O)c1ccc(CCNC(=O)CNS(=O)(=O)c2cccc(Br)c2)cc1,17,i,267,0
COC(=O)c1c(NC(=S)NN2CCN(C)CC2)sc2c1CCC(C)C2 (centres undefined),15,i,343,-1
COC(=O)c1ccc(N2CCC(c3cc(-c4ccc(OC)cc4)n[nH]3)CC2)c([N+](=O)[O-])c1,9,i,410,4
CCOc1ccc(-c2c(C(=O)N/N=C/c3ccc(OC)cc3)nnn2-c2nonc2N)cc1,10,i,7.5*,0
COc1cc2c(C#N)c(N3CCCCC3)nc(N)c2c(N)n1,8,+,196,0
COc1ccc(CNC(=O)c2c(C)oc3c2C(=O)c2ccccc2C3=O)cc1,-12,i,394,1
COc1ccc(-c2c(-c3ccsc3)oc3ccc(N4CCOCC4)cc23)cn1,14,+,·,0
CCOP(=O)(OCC)c1nc(-c2cccc([N+](=O)[O-])c2)oc1N1CCCCC1,-10,i,540,0
C=Cc1c(C)c2cc3[nH]c(cc4nc(cc5nc(cc1[nH]2)C(C)=C5CCC(=O)O)C(CCC(=O)O)=C4C)c(C)c3C=C,6,i,74,73*
COC(=O)[C@H](C)N(Cc1ccc(Cl)c(Cl)c1)S(=O)(=O)CCN1CCCC1,·,·,·,0
C=CCn1cc(-c2ccc(Cl)cc2)cc(C#N)c1=O,3,i,319,0
CCCCN1CC(N2CCCCC2)CS1(=O)=O (centres undefined),·,·,·,0
CC(C)n1cc(CN2CCC(C(=O)Nc3cccc(-c4cccc(Cl)c4)c3)CC2)cn1,22,i,251,8.6*
